# Source: PubChem BioAssay
# A selection: hits, their analogues and other compounds. The true share with any hit is near 2.3%.
# TAAR1 ag – human TAAR1 agonism. Q96RJ0. CHO RD-HGA16 TAAR1, Fluo-8 calcium fluorescence; vehicle wells 0%, saturating PEA agonist 100%. activation, % at 3 µM. actives 0.99% (n = 360,000);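 active = activation above the mean activation of all test compounds in the run plus 3 SD, cut at about 38% in these data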
#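 Benchmarks: low control DMSO, high control PEA (EC100); System: CHO RD-HGA16 cells carrying human TAAR1 plus Gα16; Detection: Fluo-8 fluorescence, 5 s baseline then 140 s kinetic read; Schedule: 17-24 h plating, Fluo-8 75 min 37 °C, 30 min RT; Read-out basis: % activation from peak over basal fluorescence ratio, DMSO-to-PEA scaled.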
# OXTR ag – activates the human oxytocin receptor; CHO-OTR cells, Fluo-8 calcium fluorescence; normalized: DMSO 0%, oxytocin 100%; activation, % at 3 µM; actives 0.32% (n = 320,000); AID 2435;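 active = activation above the mean of all tested compounds plus 3 SD, cutoff set per screening run, cut at about 20% in these data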;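 note: peak over basal fluorescence ratio from a 100 s FLIPR kinetic read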
# V1R ag counter – activates human V1a receptor in oxytocin agonist counter-screen; actives 0.25% (n = 320,000); AID 2797; activation, % at 3 µM; CHO-V1R cells, Fluo-8 calcium fluorescence, agonist mode; 0% DMSO, 100% 3 nM vasopressin; P37288;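 active = activation above the mean activation of all tested compounds plus 3 SD, per screening run, cut at about 20% in these data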;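 note: signal is peak over basal fluorescence ratio across a 100 second FLIPR read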
# Target sequence (P37288 whole entry, looked up): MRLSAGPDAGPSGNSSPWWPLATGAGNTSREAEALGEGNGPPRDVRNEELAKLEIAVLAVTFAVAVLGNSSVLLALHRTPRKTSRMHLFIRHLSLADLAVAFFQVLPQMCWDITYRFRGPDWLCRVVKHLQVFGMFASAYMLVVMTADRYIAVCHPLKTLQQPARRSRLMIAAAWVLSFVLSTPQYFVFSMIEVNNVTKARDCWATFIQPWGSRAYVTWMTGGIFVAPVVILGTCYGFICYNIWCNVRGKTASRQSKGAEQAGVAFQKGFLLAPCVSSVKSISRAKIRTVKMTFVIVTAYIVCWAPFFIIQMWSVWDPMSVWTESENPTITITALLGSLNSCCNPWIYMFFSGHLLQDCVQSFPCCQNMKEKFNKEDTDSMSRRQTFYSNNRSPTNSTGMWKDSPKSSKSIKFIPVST
# TAAR1 antagonist – human TAAR1 antagonism | actives 1.5% (n = 360,000) | Q96RJ0 | inhibition, % at 3 µM | AID 624466 | CHO RD-HGA16 TAAR1, Fluo-8 calcium fluorescence, antagonist;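 active = inhibition above a per-plate cutoff, the mean inhibition of test compounds on that plate plus 3 SD, cut at about 49% in these data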;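 note: 0% = DMSO plus EC80 beta-PEA response and 100% = DMSO alone without agonist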
#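 Assay system: RD-HGA16 CHO cells with stable hTAAR1 and Gα16 / Reagent: EC80 β-phenethylamine stimulus / Doses: 3 µM, single point / Timing: dye loading 75 min at 37 °C, then 30 min room temperature / Measured by: Fluo-8 intracellular calcium dye fluorescence, real-time kinetic reads / Controls: vehicle wells and EC80 agonist wells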
# OXTR potentiator – human OXTR potentiation; activation, % at 3 µM; CHO-OTR cells, Fluo-8 calcium fluorescence, potentiator mode; 0% = oxytocin EC15, 100% = EC100; actives 0.061% (n = 320,000); P30559; AID 2445;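 active = activation above that plate's cutoff, the mean activation of tested compounds plus 3 SD, cut at about 6.6% in these data, passing the limit was not always enough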;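 note: 100% uses oxytocin at 75 nM as the full agonist control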
#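 Dosing: Single dose, 3.0 µM nominal final compound concentration | Material: Human OTR in CHO cells | Technique: Kinetic Fluo-8 calcium fluorescence | Benchmarks: EC15 oxytocin alone as 0%, 75 nM oxytocin as 100% | Probe or stimulus: Oxytocin at about EC15, sub-maximal agonist stimulus | Incubation: Compound 6 min at room temperature before oxytocin, 100 s read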
# TAAR1 ag conf – confirmation of human TAAR1 agonists; actives 82% (n = 2,400); activation, % at 3 µM; shares compounds with TAAR1 ag; CHO RD-HGA16 TAAR1, Fluo-8 calcium fluorescence; scaled: DMSO 0%, maximal phenethylamine 100%;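 active = activation above a cutoff set at the run's mean compound activation plus 3 SD, cut at about 39% in these data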
# Ga16 nonsel ag – nonselective agonist in parental cells, TAAR1 agonist counter-screen; activation, % at 3 µM; AID 651787; CHO-Ga16 parental, Fluo-8 calcium fluorescence; normalized to maximal ATP response, DMSO zero; shares compounds with TAAR1 ag; actives 50% (n = 2,400);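 active = activation above the run cutoff, the mean activation over all tested wells plus 3 SD, cut at about 12% in these data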;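 note: 0% = DMSO wells and 100% = maximal ATP response on the peak over basal ratio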
# TAAR1 desens – human TAAR1 agonist that also desensitizes the receptor | shares compounds with TAAR1 ag | CHO RD-HGA16 hTAAR1, Fluo-8 calcium, beta-PEA response inhibition | inhibition, % at 3 µM | actives 46% (n = 2,400);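 active = inhibition above the run cutoff, the mean inhibition of all test compounds plus 3 SD, cut at about 49% in these data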;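 note: beta-PEA stimulus applied at its EC80; loss of beta-PEA calcium signal after compound pretreatment read as receptor desensitization; 0% = DMSO with beta-PEA at EC80 and 100% = DMSO alone without agonist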
# Ga16 antag count – counter-screen for TAAR1 agonists: nonselective Ga16 antagonists. actives 39% (n = 2,400). CHO-Ga16 ATP-induced calcium, Fluo-8 fluorescence. shares compounds with TAAR1 ag. inhibition, % at 3 µM;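 active = inhibition above the plate's mean compound inhibition plus 3 SD, computed per plate, cut at about 22% in these data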;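 note: 0% = EC80 ATP with DMSO and 100% = DMSO wells without ATP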
# * hit, by the source's call; nt = not tested or not shown.
SMILES,TAAR1 ag,OXTR ag,V1R ag counter,TAAR1 antagonist,OXTR potentiator,TAAR1 ag conf,Ga16 nonsel ag,TAAR1 desens,Ga16 antag count
COC(=O)[C@]12C[C@H](CC(=O)NCC3CCCCC3)C(=O)N(Cc3ccccc3)C1=C[C@H](C(C)(C)C)O[C@@H]2C,-2,nt,nt,-43,nt,nt,nt,nt,nt
C[C@@H]1Cn2cnc(C(=O)N(C)Cc3ccccc3)c2C(=O)N1,3,nt,nt,-2,nt,nt,nt,nt,nt
O=C(O)c1ccc(N/N=C/C=C/c2ccccc2[N+](=O)[O-])cc1,66*,7,5,48,-3,51*,21*,53*,36*
Oc1c(C(c2ccc(F)cc2)N2CCc3ccccc3C2)sc2ncnn12 (configuration not stated),nt,-1,2,nt,-4,nt,7,nt,13
Cc1cc(OCC(=O)NNC(=S)NC(=O)c2cccs2)ccc1Cl,103*,nt,nt,65*,nt,77*,76*,58*,54*
CCCCN1C(=O)/C(=C/C=C2\SCCN2C)SC1=S,71*,nt,nt,28,nt,50*,34*,40,45*
CCn1cc(C(=O)O)c(=O)c2cc(F)c(N/N=C/c3ccccc3)cc21,56*,1,0,70*,-5,82*,2,85*,8
Cc1noc(C)c1S(=O)(=O)N1CCCc2nc(-c3ccc(Br)cc3)ccc21,1,nt,nt,-26,nt,nt,nt,nt,nt
O=c1[nH]c(=O)n(-c2ccccc2)c2c1C(C(F)(F)F)(C(F)(F)F)N=C(CCC1CCCCC1)N2,47*,4,2,-2,-5,101*,70*,95*,52*
Cc1ccccc1CN1C(=O)c2ccccc2C1c1nnnn1C(C)C (configuration not stated),1,nt,nt,5,nt,nt,nt,nt,nt
Cc1ccccc1-c1ccc2c(c1)[C@@H]1C[C@H]3[C@@H](CN1CC2)[C@H](C)ON3C,2,nt,nt,-35,nt,nt,nt,nt,nt
CCOc1ccc(N2C(=O)CC(NCc3ccc(S(N)(=O)=O)cc3)C2=O)cc1 (configuration not stated),45*,2,0,-11,5,6,2,-13,-2
CC(C)CCCCCCCCc1cccc(O)c1C(=O)O,130*,nt,nt,98*,nt,114*,89*,104*,92*
COc1ccc([N+](=O)[O-])cc1N1C(=O)c2cccc3cccc(c23)C1=O,1,0,2,3,-6,nt,nt,nt,nt
Cn1c(=O)c(NC2CCCCC2)c2c3c(cccc31)C(=O)c1ccccc1-2,87*,nt,nt,66*,nt,120*,124*,78*,83*
O=C(NCCc1ccccc1)Nc1ccc(Cl)cc1,47*,1,4,37,-6,46*,21*,42,28*
CC(Oc1ccc2c(-c3ccccc3)cc(=O)oc2c1)C(=O)N1CCOCC1 (configuration not stated),18,2,1,-7,3,nt,nt,nt,nt
O=C(Nc1cccc(-c2csc(Nc3ccc(Cl)cc3)n2)c1)c1cc([N+](=O)[O-])cc(C(F)(F)F)c1,10,-1,1,28,-10,nt,nt,nt,nt
COc1ccc2c(COC(=O)CNS(=O)(=O)c3ccccc3)cc(=O)oc2c1,2,2,0,-22,-3,nt,nt,nt,nt
O=C(NCCc1ccccc1F)[C@@H]1CSC2c3ccccc3C(=O)N21 (some centres not stated),60*,0,1,22,2,65*,3,38,9
CN1CCS/C1=C/C=C1/SC(=S)N(Cc2ccccc2)C1=O,36,17,7,12,-10,nt,nt,nt,nt
Oc1ccc(C2CNCc3sccc32)cc1O (configuration not stated),92*,1,1,78*,-2,105*,6,95*,5
O=c1c(-c2ccc(O)cc2)coc2cc(OC3OC(CO)C(O)C(O)C3O)ccc12 (configuration not stated),0,0,1,7,-4,nt,nt,nt,nt
Cc1ccc(S(=O)(=O)n2ccc(OC(=O)c3cccs3)n2)cc1,99*,0,3,19,-4,81*,45*,26,21
CCCCN(C)C1=CC2=CC(=C(C#N)C#N)CCC2CC1 (configuration not stated),992*,771*,873*,108*,-23,763*,872*,106*,103*
SMILES,TAAR1 ag,OXTR ag,V1R ag counter,TAAR1 antagonist,OXTR potentiator,TAAR1 ag conf,Ga16 nonsel ag,TAAR1 desens,Ga16 antag count
O=C(NC1CCCC1)C(c1ccco1)N1CCN(c2c(Cl)cncc2Cl)CC1 (configuration not stated),2,nt,nt,-15,nt,nt,nt,nt,nt
COC(=O)[C@]12CCCCC=C1N(Cc1ccco1)C(=O)[C@H](CC(=O)NCCc1ccccc1OC)C2,51*,nt,nt,9,nt,31,3,26,20
C[C@@H](C(=O)NCCc1ccccc1F)N1C(=O)N2CCc3c([nH]c4ccccc34)[C@@]2(C)C1=O,59*,5,1,34,-6,73*,4,46,21
COc1ccc(Cn2nnnc2C(c2ccccc2)N2CCN(C3CCCC3)CC2)cc1 (configuration not stated),2,nt,nt,-4,nt,nt,nt,nt,nt
CCN(CC)S(=O)(=O)c1ccc2oc(SCC(=O)NC3CC3)nc2c1,1,0,0,4,-2,nt,nt,nt,nt
CCNC(=O)N(C)[C@H]1C[C@H]2c3[nH]c4c(-c5ccccc5)cccc4c3CCN2C(=O)[C@H]1[C@H](C)O,4,nt,nt,18,nt,nt,nt,nt,nt
CCc1ccc(C(=O)NCc2ccc(Cl)cc2)cc1,65*,-2,-1,33,-3,2,21*,8,15
